Calls of active or inactive are those of the source. The rule behind the calls is not given here.
Experiments:
FGM [1] = assay: Inhibition of importin alpha/beta-mediated nuclear transportation of Alexa555-BSA-NLS in human FGM cell nucleus at 500 uM after 30 mins by fluorescence microscopy; format: cell-based
FGM [2] = assay: Inhibition of importin alpha/beta-mediated nuclear transportation of Alexa555-GST-M9 in human FGM cell nucleus at 500 uM after 30 mins by fluorescence microscopy; format: cell-based
Summary of the method: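 Transportin-dependent import measured the same way in permeabilized FGM cells, with 0.5 μM Alexa555-GST-M9 cargo in place of BSA-NLS. Conditions: 3 mg/ml HeLa cytosol, ATP-regenerating system, 0.2 mM GTP, 1% DMSO, 30 min at 30°C. Positive control was 1 mg/ml WGA. Nuclear cargo fluorescence quantified per nucleus by automated imaging.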

With `NCCCC[C@H](N)C(=O)N1C[C@@H](C(=O)NCCc2c[nH]cn2)[C@H](C(=O)NCCc2c[nH]c3ccccc23)C1` the inhibition (FGM [1]) was “inactive” and the inhibition (FGM [2]) was “inactive”.

`NCCCCNC(=O)[C@@H]1CN(C(=O)[C@@H](N)CCCCN)C[C@H]1C(=O)NCCc1ccc2ccccc2c1` was tested, and the inhibition (FGM [1]) was “inactive” and the inhibition (FGM [2]) was “inactive”.

For `C[C@@H](O)[C@H](N)C(=O)N1C[C@@H](C(=O)NCCCCN)[C@H](C(=O)NCCc2ccc3ccccc3c2)C1`, the inhibition (FGM [1]) was “inactive” and the inhibition (FGM [2]) was “inactive”.

With `CC[C@H](C)[C@H](NC(=O)c1ccc(NC(=O)[C@H](C)N)c(OCc2c[nH]cn2)c1)C(=O)O` the inhibition (FGM [1]) was “inactive” and the inhibition (FGM [2]) was “inactive”.

For `CSCC[C@H](N)C(=O)N1C[C@@H](C(=O)NCCCCN)[C@H](C(=O)NCCc2ccc3ccccc3c2)C1`, the inhibition (FGM [1]) was “inactive” and the inhibition (FGM [2]) was “inactive”.

With `CC[C@@H](C)[C@H](NC(=O)c1ccc(NC(=O)[C@@H](N)CC(=O)O)c(OCc2c[nH]cn2)c1)C(=O)O` the inhibition (FGM [1]) was “inactive” and the inhibition (FGM [2]) was “inactive”.

With `CC[C@H](N)C(=O)Nc1ccc(C(=O)N[C@H](C(=O)O)[C@@H](C)CC)cc1OCc1c[nH]cn1` the inhibition (FGM [1]) was “inactive” and the inhibition (FGM [2]) was “inactive”.

In the case of `NCCCCNC(=O)[C@@H]1CN(C(=O)[C@@H](N)CCc2ccccc2)C[C@H]1C(=O)NCCc1ccc2ccccc2c1`, the inhibition (FGM [1]) is reported as “inactive” and the inhibition (FGM [2]) is reported as “inactive”.

`NC(=O)C[C@H](N)C(=O)N1C[C@@H](C(=O)NCCc2c[nH]cn2)[C@H](C(=O)NCCc2c[nH]c3ccccc23)C1` was tested, and the inhibition (FGM [1]) was “inactive” and the inhibition (FGM [2]) was “inactive”.

In the case of `N[C@@H](CO)C(=O)Nc1ccc(C(=O)N[C@@H](CCc2ccccc2)C(=O)O)cc1OCc1ccc(Cl)cc1`, the inhibition (FGM [1]) is reported as “Active” and the inhibition (FGM [2]) is reported as “Active”.

With `N[C@@H](CCc1ccc(O)cc1)C(=O)N1C[C@@H](C(=O)NCCc2c[nH]cn2)[C@H](C(=O)NCCc2c[nH]c3ccccc23)C1` the inhibition (FGM [1]) was “inactive” and the inhibition (FGM [2]) was “inactive”.

For `CC[C@@H](C)[C@H](NC(=O)c1ccc(NC(=O)[C@@H](N)Cc2c[nH]cn2)c(OCc2c[nH]cn2)c1)C(=O)O`, the inhibition (FGM [1]) was “Active” and the inhibition (FGM [2]) was “Active”.

`COc1ccc(C[C@H](N)C(=O)N2C[C@@H](C(=O)NCCc3c[nH]cn3)[C@H](C(=O)NCCc3c[nH]c4ccccc34)C2)cc1` was tested, and the inhibition (FGM [1]) was “Active” and the inhibition (FGM [2]) was “Active”.

`CC[C@H](C)[C@H](NC(=O)c1ccc(NC(=O)CN)c(OCc2c[nH]cn2)c1)C(=O)O` was tested, and the inhibition (FGM [1]) was “inactive” and the inhibition (FGM [2]) was “inactive”.

With `N[C@@H](Cc1ccc2ccccc2c1)C(=O)Nc1ccc(C(=O)N[C@@H](CCc2ccccc2)C(=O)O)cc1OCc1ccc(Cl)cc1` the inhibition (FGM [1]) was “inactive” and the inhibition (FGM [2]) was “inactive”.

With `N[C@@H](Cc1c[nH]c2ccccc12)C(=O)N1C[C@@H](C(=O)NCCc2c[nH]cn2)[C@H](C(=O)NCCc2c[nH]c3ccccc23)C1` the inhibition (FGM [1]) was “Active” and the inhibition (FGM [2]) was “Active”.

For `N[C@@H](Cc1ccc2ccccc2c1)C(=O)N1C[C@@H](C(=O)NCCc2c[nH]cn2)[C@H](C(=O)NCCc2c[nH]c3ccccc23)C1`, the inhibition (FGM [1]) was “Active” and the inhibition (FGM [2]) was “Active”.

In the case of `NCCCCNC(=O)[C@@H]1CN(C(=O)[C@@H](N)Cc2ccccc2)C[C@H]1C(=O)NCCc1ccc2ccccc2c1`, the inhibition (FGM [1]) is reported as “inactive” and the inhibition (FGM [2]) is reported as “inactive”.

In the case of `NCCCCNC(=O)[C@@H]1CN(C(=O)[C@@H](N)CCc2ccc(Cl)cc2)C[C@H]1C(=O)NCCc1ccc2ccccc2c1`, the inhibition (FGM [1]) is reported as “inactive” and the inhibition (FGM [2]) is reported as “inactive”.

With `NCCCCNC(=O)[C@@H]1CN(C(=O)[C@@H](N)CCc2ccc(O)cc2)C[C@H]1C(=O)NCCc1ccc2ccccc2c1` the inhibition (FGM [1]) was “inactive” and the inhibition (FGM [2]) was “inactive”.

`N[C@@H](Cc1ccc(Cl)cc1)C(=O)N1C[C@@H](C(=O)NCCc2c[nH]cn2)[C@H](C(=O)NCCc2c[nH]c3ccccc23)C1` was tested, and the inhibition (FGM [1]) was “Active” and the inhibition (FGM [2]) was “Active”.

`N[C@@H](CC(=O)O)C(=O)Nc1ccc(C(=O)N[C@@H](CCc2ccccc2)C(=O)O)cc1OCc1ccc(Cl)cc1` was tested, and the inhibition (FGM [1]) was “Active” and the inhibition (FGM [2]) was “Active”.

With `C[C@@H](O)[C@H](N)C(=O)Nc1ccc(C(=O)N[C@@H](CCc2ccccc2)C(=O)O)cc1OCc1ccc(Cl)cc1` the inhibition (FGM [1]) was “inactive” and the inhibition (FGM [2]) was “inactive”.

In the case of `CC[C@H](C)[C@H](NC(=O)c1ccc(NC(=O)[C@@H](N)C(C)C)c(OCc2c[nH]cn2)c1)C(=O)O`, the inhibition (FGM [1]) is reported as “inactive” and the inhibition (FGM [2]) is reported as “inactive”.

With `N[C@@H](CCc1ccccc1)C(=O)N1C[C@@H](C(=O)NCCc2c[nH]cn2)[C@H](C(=O)NCCc2c[nH]c3ccccc23)C1` the inhibition (FGM [1]) was “Active” and the inhibition (FGM [2]) was “Active”.

`C[C@H](N)C(=O)N1C[C@@H](C(=O)NCCc2c[nH]cn2)[C@H](C(=O)NCCc2c[nH]c3ccccc23)C1` was tested, and the inhibition (FGM [1]) was “inactive” and the inhibition (FGM [2]) was “inactive”.

In the case of `CC(C)C[C@H](N)C(=O)N1C[C@@H](C(=O)NCCCCN)[C@H](C(=O)NCCc2ccc3ccccc3c2)C1`, the inhibition (FGM [1]) is reported as “inactive” and the inhibition (FGM [2]) is reported as “inactive”.

In the case of `CC[C@@H](C)[C@H](N)C(=O)Nc1ccc(C(=O)N[C@H](C(=O)O)[C@@H](C)CC)cc1OCc1c[nH]cn1`, the inhibition (FGM [1]) is reported as “inactive” and the inhibition (FGM [2]) is reported as “inactive”.

`N[C@@H](Cc1ccc(Cl)cc1)C(=O)Nc1ccc(C(=O)N[C@@H](CCc2ccccc2)C(=O)O)cc1OCc1ccc(Cl)cc1` was tested, and the inhibition (FGM [1]) was “inactive” and the inhibition (FGM [2]) was “inactive”.

For `NCCCCNC(=O)[C@@H]1CN(C(=O)[C@@H](N)Cc2c[nH]c3ccccc23)C[C@H]1C(=O)NCCc1ccc2ccccc2c1`, the inhibition (FGM [1]) was “Active” and the inhibition (FGM [2]) was “Active”.

`CC[C@H](C)[C@H](N)C(=O)N1C[C@@H](C(=O)NCCCCN)[C@H](C(=O)NCCc2ccc3ccccc3c2)C1` was tested, and the inhibition (FGM [1]) was “inactive” and the inhibition (FGM [2]) was “inactive”.

In the case of `CC(C)C[C@H](N)C(=O)N1C[C@@H](C(=O)NCCc2c[nH]cn2)[C@H](C(=O)NCCc2c[nH]c3ccccc23)C1`, the inhibition (FGM [1]) is reported as “inactive” and the inhibition (FGM [2]) is reported as “inactive”.

In the case of `CC[C@H](C)[C@H](NC(=O)c1ccc(NC(=O)[C@@H](N)Cc2ccccc2)c(OCc2c[nH]cn2)c1)C(=O)O`, the inhibition (FGM [1]) is reported as “inactive” and the inhibition (FGM [2]) is reported as “inactive”.

In the case of `N[C@@H](CCc1ccc(Cl)cc1)C(=O)N1C[C@@H](C(=O)NCCc2c[nH]cn2)[C@H](C(=O)NCCc2c[nH]c3ccccc23)C1`, the inhibition (FGM [1]) is reported as “inactive” and the inhibition (FGM [2]) is reported as “inactive”.

For `N[C@@H](Cc1ccccc1)C(=O)Nc1ccc(C(=O)N[C@@H](CCc2ccccc2)C(=O)O)cc1OCc1ccc(Cl)cc1`, the inhibition (FGM [1]) was “Active” and the inhibition (FGM [2]) was “Active”.

In the case of `N[C@@H](Cc1c[nH]c2ccccc12)C(=O)Nc1ccc(C(=O)N[C@@H](CCc2ccccc2)C(=O)O)cc1OCc1ccc(Cl)cc1`, the inhibition (FGM [1]) is reported as “Active” and the inhibition (FGM [2]) is reported as “Active”.

For `NCCCCNC(=O)[C@@H]1CN(C(=O)[C@@H](N)CO)C[C@H]1C(=O)NCCc1ccc2ccccc2c1`, the inhibition (FGM [1]) was “inactive” and the inhibition (FGM [2]) was “inactive”.

In the case of `CSCC[C@H](N)C(=O)N1C[C@@H](C(=O)NCCc2c[nH]cn2)[C@H](C(=O)NCCc2c[nH]c3ccccc23)C1`, the inhibition (FGM [1]) is reported as “inactive” and the inhibition (FGM [2]) is reported as “inactive”.

With `CC[C@H](C)[C@H](NC(=O)c1ccc(NC(=O)[C@@H](N)Cc2c[nH]c3ccccc23)c(OCc2c[nH]cn2)c1)C(=O)O` the inhibition (FGM [1]) was “inactive” and the inhibition (FGM [2]) was “inactive”.

With `CC[C@@H](C)[C@H](NC(=O)c1ccc(NC(=O)[C@@H](N)CCCCN)c(OCc2c[nH]cn2)c1)C(=O)O` the inhibition (FGM [1]) was “inactive” and the inhibition (FGM [2]) was “inactive”.

In the case of `COc1ccc(C[C@H](N)C(=O)N2C[C@@H](C(=O)NCCCCN)[C@H](C(=O)NCCc3ccc4ccccc4c3)C2)cc1`, the inhibition (FGM [1]) is reported as “inactive” and the inhibition (FGM [2]) is reported as “inactive”.

In the case of `CC(C)[C@H](N)C(=O)Nc1ccc(C(=O)N[C@@H](CCc2ccccc2)C(=O)O)cc1OCc1ccc(Cl)cc1`, the inhibition (FGM [1]) is reported as “inactive” and the inhibition (FGM [2]) is reported as “inactive”.

With `CC[C@H](C)[C@H](NC(=O)c1ccc(NC(=O)[C@@H](N)Cc2ccc(OC)cc2)c(OCc2c[nH]cn2)c1)C(=O)O` the inhibition (FGM [1]) was “inactive” and the inhibition (FGM [2]) was “inactive”.

For `CC[C@H](C)[C@H](NC(=O)c1ccc(NC(=O)[C@@H](N)CC(N)=O)c(OCc2c[nH]cn2)c1)C(=O)O`, the inhibition (FGM [1]) was “inactive” and the inhibition (FGM [2]) was “inactive”.

With `CC[C@H](C)[C@H](N)C(=O)N1C[C@@H](C(=O)NCCc2c[nH]cn2)[C@H](C(=O)NCCc2c[nH]c3ccccc23)C1` the inhibition (FGM [1]) was “Active” and the inhibition (FGM [2]) was “Active”.

`CC[C@H](C)[C@H](NC(=O)c1ccc(NC(=O)[C@@H](N)CC(C)C)c(OCc2c[nH]cn2)c1)C(=O)O` was tested, and the inhibition (FGM [1]) was “inactive” and the inhibition (FGM [2]) was “inactive”.

For `NCCCCNC(=O)[C@@H]1CN(C(=O)[C@@H](N)CC(N)=O)C[C@H]1C(=O)NCCc1ccc2ccccc2c1`, the inhibition (FGM [1]) was “inactive” and the inhibition (FGM [2]) was “inactive”.

In the case of `N[C@@H](Cc1ccccc1)C(=O)N1C[C@@H](C(=O)NCCc2c[nH]cn2)[C@H](C(=O)NCCc2c[nH]c3ccccc23)C1`, the inhibition (FGM [1]) is reported as “Active” and the inhibition (FGM [2]) is reported as “Active”.

With `CC[C@H](N)C(=O)Nc1ccc(C(=O)N[C@@H](CCc2ccccc2)C(=O)O)cc1OCc1ccc(Cl)cc1` the inhibition (FGM [1]) was “Active” and the inhibition (FGM [2]) was “Active”.

With `NCCCCNC(=O)[C@@H]1CN(C(=O)[C@@H](N)Cc2ccc3ccccc3c2)C[C@H]1C(=O)NCCc1ccc2ccccc2c1` the inhibition (FGM [1]) was “inactive” and the inhibition (FGM [2]) was “inactive”.

`CC(C)[C@H](N)C(=O)N1C[C@@H](C(=O)NCCc2c[nH]cn2)[C@H](C(=O)NCCc2c[nH]c3ccccc23)C1` was tested, and the inhibition (FGM [1]) was “inactive” and the inhibition (FGM [2]) was “inactive”.

With `NCCCCNC(=O)[C@@H]1CN(C(=O)[C@@H](N)CC(=O)O)C[C@H]1C(=O)NCCc1ccc2ccccc2c1` the inhibition (FGM [1]) was “inactive” and the inhibition (FGM [2]) was “inactive”.

With `CC[C@@H](C)[C@H](NC(=O)c1ccc(NC(=O)[C@@H](N)CO)c(OCc2c[nH]cn2)c1)C(=O)O` the inhibition (FGM [1]) was “Active” and the inhibition (FGM [2]) was “Active”.

Reference: ChEMBL document CHEMBL1828601, “Small molecule peptidomimetic inhibitors of importin α/β mediated nuclear transport” (Bioorg Med Chem, 2010)
